In ChEMBL document CHEMBL3414427, “Structure-activity relationships of 3-O-β-chacotriosyl ursolic acid derivatives as novel H5N1 entry inhibitors” (Eur J Med Chem, 2015) one finds IC50, CC50 and inhibition data, which are given here for 16 compounds.

Data set [1] is described as follows: cells. Conditions: Influenza A virus, MDCK, 48 h. Format: functional, cell-based, Influenza A virus (A/Thailand/Kan353/2004(H5N1)).
A short description of data set [2]: Cytotoxicity against MDCK cells. The data set is classed as cell-based, Canis lupus familiaris. Conditions: dog. In outline:
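MDCK cells (ATCC) grown in DMEM containing glutamine, supplemented with 10% fetal calf serum. CC50 is the mean of three independent assays.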

Data set [3] has as its target Neuraminidase (Influenza A virus) (UniProt A5Z252). Briefly: Inhibition of Influenza A virus (H5N1) neuraminidase N1 at 20 microg/ml after 30 mins by fluorescence based assay. A digest of the protocol:
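Fluorescence-based kit assay with purified N1-type neuraminidase in detection buffer. Test compound was added, then neuraminidase substrate. Incubated at 37 °C for 30 min; fluorescence read at excitation 340 nm and emission 535 nm.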

Data set [4] relates to Vesicular stomatitis virus. Put plainly: Antiviral activity against VSV-G enveloped pseudovirus. The data set is classed as functional, organism-based. In outline: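 VSV-G pseudotyped particles (negative control), incubated with compound instead of H5N1 pseudovirus. MDCK cells (ATCC; DMEM with glutamine plus 10% FCS), seeded at 10⁴/well and grown overnight, then infected and incubated a further 48 h. Cells were PBS-washed and lysed, and luciferase activity was read by luminometer after adding substrate.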

As usually defined, the IC50 is the concentration that gives 50% inhibition. Read a high IC50 as lower potency. For orientation: CC50 means the concentration that lowers cell viability or growth by half. Low readings indicate greater toxicity to the cells, high ones lower toxicity to the cells.

Structures are written as SMILES. Activity calls are given as the source filed them. No cut-off for these calls is given here.

With `CCCOC(=O)[C@]12CC[C@@H](C)[C@H](C)[C@H]1C1=CC[C@@H]3[C@@]4(C)CC[C@H](O[C@@H]5O[C@H](CO)[C@@H](O[C@@H]6O[C@@H](C)[C@H](O)[C@@H](O)[C@H]6O)[C@H](O)[C@H]5O[C@@H]5O[C@@H](C)[C@H](O)[C@@H](O)[C@H]5O)C(C)(C)[C@@H]4CC[C@@]3(C)[C@]1(C)CC2`, the IC50 in data set [1] is 2.3 µM. In addition, the CC50 in data set [2] was found to be 19.2 µM.

Compound `C=CCOC(=O)[C@]12CC[C@@H](C)[C@H](C)[C@H]1C1=CC[C@@H]3[C@@]4(C)CC[C@H](O[C@@H]5O[C@H](CO)[C@@H](O[C@@H]6O[C@@H](C)[C@H](O)[C@@H](O)[C@H]6O)[C@H](O)[C@H]5O[C@@H]5O[C@@H](C)[C@H](O)[C@@H](O)[C@H]5O)C(C)(C)[C@@H]4CC[C@@]3(C)[C@]1(C)CC2` came in with an IC50 in data set [1] of 34 µM. The compound also yielded a CC50 in data set [2] of 21.8 µM.

`C[C@H]1[C@H](C)CC[C@]2(C(=O)O)CC[C@]3(C)C(=CC[C@@H]4[C@@]5(C)CC[C@H](O[C@@H]6O[C@H](CO)[C@@H](O[C@@H]7O[C@@H](C)[C@H](O)[C@@H](O)[C@H]7O)[C@H](O)[C@H]6O[C@@H]6O[C@@H](C)[C@H](O)[C@@H](O)[C@H]6O)C(C)(C)[C@@H]5CC[C@]43C)[C@H]12` displayed a concentration for half-maximal inhibition (IC50) in data set [1] of 10.1 µM. In data set [2], this compound registered a CC50 of 26.2 µM.

In data set [1], `C[C@H]1[C@H](C)CC[C@]2(C(=O)N(C)C)CC[C@]3(C)C(=CC[C@@H]4[C@@]5(C)CC[C@H](O[C@@H]6O[C@H](CO)[C@@H](O[C@@H]7O[C@@H](C)[C@H](O)[C@@H](O)[C@H]7O)[C@H](O)[C@H]6O[C@@H]6O[C@@H](C)[C@H](O)[C@@H](O)[C@H]6O)C(C)(C)[C@@H]5CC[C@]43C)[C@H]12` came in with an IC50 of 0.98 µM. In data set [2], the CC50 was 48.6 µM. The inhibition entry in data set [3] and in data set [4] was “inactive” throughout.

With `C[C@H]1[C@H](C)CC[C@]2(C(=O)OC3CCCC3)CC[C@]3(C)C(=CC[C@@H]4[C@@]5(C)CC[C@H](O[C@@H]6O[C@H](CO)[C@@H](O[C@@H]7O[C@@H](C)[C@H](O)[C@@H](O)[C@H]7O)[C@H](O)[C@H]6O[C@@H]6O[C@@H](C)[C@H](O)[C@@H](O)[C@H]6O)C(C)(C)[C@@H]5CC[C@]43C)[C@H]12`, 4.91 µM corresponded to half-maximal inhibition in data set [1] (IC50). In data set [2], this compound had a CC50 of 24.2 µM.

The compound `CNC(=O)[C@]12CC[C@@H](C)[C@H](C)[C@H]1C1=CC[C@@H]3[C@@]4(C)CC[C@H](O[C@@H]5O[C@H](CO)[C@@H](O[C@@H]6O[C@@H](C)[C@H](O)[C@@H](O)[C@H]6O)[C@H](O)[C@H]5O[C@@H]5O[C@@H](C)[C@H](O)[C@@H](O)[C@H]5O)C(C)(C)[C@@H]4CC[C@@]3(C)[C@]1(C)CC2` displayed an IC50 in data set [1] of 22.5 µM. In addition, the CC50 in data set [2] is over 200 µM.

Compound `CCOC(=O)[C@]12CC[C@@H](C)[C@H](C)[C@H]1C1=CC[C@@H]3[C@@]4(C)CC[C@H](O[C@@H]5O[C@H](CO)[C@@H](O[C@@H]6O[C@@H](C)[C@H](O)[C@@H](O)[C@H]6O)[C@H](O)[C@H]5O[C@@H]5O[C@@H](C)[C@H](O)[C@@H](O)[C@H]5O)C(C)(C)[C@@H]4CC[C@@]3(C)[C@]1(C)CC2` registered a half-maximal inhibitory concentration (IC50) in data set [1] of 1.16 µM. The CC50 in data set [2] amounted to 19.1 µM.

As for `C=C(C)[C@@H]1CC[C@]2(C(=O)OC)CC[C@]3(C)[C@H](CC[C@@H]4[C@@]5(C)CC[C@H](O[C@@H]6O[C@H](CO)[C@@H](O[C@@H]7O[C@@H](C)[C@H](O)[C@@H](O)[C@H]7O)[C@H](O)[C@H]6O[C@@H]6O[C@@H](C)[C@H](O)[C@@H](O)[C@H]6O)C(C)(C)[C@@H]5CC[C@]43C)[C@H]12`, the IC50 in data set [1] came out at 2.08 µM. This compound also returned a CC50 in data set [2] of 33.9 µM.

For `CCN(CC)C(=O)[C@]12CC[C@@H](C)[C@H](C)[C@H]1C1=CC[C@@H]3[C@@]4(C)CC[C@H](O[C@@H]5O[C@H](CO)[C@@H](O[C@@H]6O[C@@H](C)[C@H](O)[C@@H](O)[C@H]6O)[C@H](O)[C@H]5O[C@@H]5O[C@@H](C)[C@H](O)[C@@H](O)[C@H]5O)C(C)(C)[C@@H]4CC[C@@]3(C)[C@]1(C)CC2`, 1.41 µM corresponded to half-maximal inhibition in data set [1] (IC50). Besides, the CC50 in data set [2] worked out at 47 µM.

In data set [1], `COC(=O)[C@@]1(C)CC[C@]2(C)CC[C@]3(C)C(=CC(=O)[C@@H]4[C@@]5(C)CC[C@H](O[C@@H]6O[C@H](CO)[C@@H](O[C@@H]7O[C@@H](C)[C@H](O)[C@@H](O)[C@H]7O)[C@H](O)[C@H]6O[C@@H]6O[C@@H](C)[C@H](O)[C@@H](O)[C@H]6O)C(C)(C)[C@@H]5CC[C@]43C)[C@@H]2C1` showed a half-inhibitory concentration (IC50) of 4.93 µM. The compound also returned a CC50 in data set [2] of 17.1 µM.

In data set [1], `COC(=O)[C@]12CC[C@@H](C)[C@H](C)[C@H]1C1=CC(=O)[C@@H]3[C@@]4(C)CC[C@H](O[C@@H]5O[C@H](CO)[C@@H](O[C@@H]6O[C@@H](C)[C@H](O)[C@@H](O)[C@H]6O)[C@H](O)[C@H]5O[C@@H]5O[C@@H](C)[C@H](O)[C@@H](O)[C@H]5O)C(C)(C)[C@@H]4CC[C@@]3(C)[C@]1(C)CC2` showed an IC50 of 5.68 µM. Moreover, the CC50 in data set [2] was 38.4 µM.

In data set [1], `COC(=O)[C@]12CC[C@@H](C)[C@H](C)[C@H]1C1=CC[C@@H]3[C@@]4(C)CC[C@@H](O[C@@H]5O[C@H](CO)[C@@H](O[C@@H]6O[C@@H](C)[C@H](O)[C@@H](O)[C@H]6O)[C@H](O)[C@H]5O[C@@H]5O[C@@H](C)[C@H](O)[C@@H](O)[C@H]5O)C(C)(C)[C@@H]4CC[C@@]3(C)[C@]1(C)CC2` showed a half-maximal inhibitory concentration (IC50) of 1.33 µM. In addition, in data set [2], the 50% cytotoxic concentration (CC50) was over 200 µM. For the same compound, the inhibition entry in data set [3] and in data set [4] was “inactive” each time.

`COC(=O)[C@]12CCC(C)(C)C[C@H]1C1=CC[C@@H]3[C@@]4(C)CC[C@H](O[C@@H]5O[C@H](CO)[C@@H](O[C@@H]6O[C@@H](C)[C@H](O)[C@@H](O)[C@H]6O)[C@H](O)[C@H]5O[C@@H]5O[C@@H](C)[C@H](O)[C@@H](O)[C@H]5O)C(C)(C)[C@@H]4CC[C@@]3(C)[C@]1(C)CC2` returned an IC50 in data set [1] of 3.74 µM. Further, half-maximal cytotoxicity in data set [2] (CC50) was put at 16.9 µM.

The compound `O=C(NCCN1CCCCC1)c1cc(F)cc(C(F)(F)F)c1` returned an IC50 in data set [1] of 4.45 µM. The compound also came in with a CC50 in data set [2] of 1480 µM.

In data set [1], `COC(=O)[C@]12CC[C@@H](C)[C@H](C)[C@H]1C1=CC[C@@H]3[C@@]4(C)CC[C@H](O[C@@H]5O[C@H](CO)[C@@H](O[C@@H]6O[C@@H](C)[C@H](O)[C@@H](O)[C@H]6O)[C@H](O)[C@H]5O[C@@H]5O[C@@H](C)[C@H](O)[C@@H](O)[C@H]5O)C(C)(C)[C@@H]4CC[C@@]3(C)[C@]1(C)CC2` returned a half-maximal inhibitory concentration (IC50) of 1.02 µM. In data set [2], half-maximal cytotoxicity (CC50) was put at 13 µM. Further, the inhibition entry in data set [3] and in data set [4] was “inactive” in each case.

Regarding `CCCCCOC(=O)[C@]12CC[C@@H](C)[C@H](C)[C@H]1C1=CC[C@@H]3[C@@]4(C)CC[C@H](O[C@@H]5O[C@H](CO)[C@@H](O[C@@H]6O[C@@H](C)[C@H](O)[C@@H](O)[C@H]6O)[C@H](O)[C@H]5O[C@@H]5O[C@@H](C)[C@H](O)[C@@H](O)[C@H]5O)C(C)(C)[C@@H]4CC[C@@]3(C)[C@]1(C)CC2`, in data set [1], the IC50 was determined as 3.72 µM. Besides, the CC50 in data set [2] is 20.1 µM.
